Results of several laboratories.
Each line is one published result; the experiments were not run side by side.
MCU: Calcium uniporter protein, mitochondrial (MCU, Homo sapiens, UniProt Q8NE86)
BACE1: Beta-secretase 1 (BACE1, Homo sapiens, UniProt P56817)

| Compound | target | test | conditions | IC50 |
| --- | --- | --- | --- | --- |
| CC(=O)Oc1ccc(-c2coc3c4c(c(CC=C(C)C)c(OC(C)=O)c3c2=O)OC(C)(C)C=C4)cc1OC(C)=O | Serine/threonine-protein kinase mTOR (MTOR, Homo sapiens, UniProt P42345) | enzyme activity, inhibitor, ELISA |  | 6200 nM |
| NCCN.NCCN.NCCN.[Co+3] | MCU | transporter uptake, inhibitor |  | 76 nM |
| N#CC(C#N)=Cc1cc(C(=O)CCl)c[nH]1 | Epidermal growth factor receptor (EGFR, Homo sapiens, UniProt P00533) | enzyme activity, inhibitor, mobility shift |  | 13000 nM |
| Cc1ccc(-c2ncn(-c3ccc(Nc4nccc(-c5cccc(N6CCOCC6)c5)n4)cc3)n2)cn1 | Mitogen-activated protein kinase 8 (MAPK8, Homo sapiens, UniProt P45983) | enzyme activity, inhibitor |  | 67 nM |
| O=S(=O)([O-])[O-].[Cu+2] | Delta-aminolevulinic acid dehydratase (Homo sapiens, UniProt P13716, C162A/K59N) | enzyme activity, inhibitor, absorbance | pH 8 | 2200 nM |
| Brc1cc2c(N3CCNCC3)nccn2c1 | BACE1 | enzyme activity, inhibitor, FRET | pH 5 | 600000 nM |
| COc1ccc(C(=O)O)cc1S(=O)(=O)Nc1ccc(C(F)(F)F)cc1N1CCCCC1 | Endoplasmic reticulum aminopeptidase 2 (ERAP2, Homo sapiens, UniProt Q6P179, K392N) | enzyme activity, inhibitor, fluorescence |  | 27000 nM |
| C1CNCN2CNCCNCN(CN1)CNCCNC2.[Co+3] | MCU | transporter uptake, inhibitor |  | 131 nM |
| N.N.N.N.N.N.N.N.O=C(O)c1cccc1.O=C(O)c1cccc1.[Fe+2].[Fe+2].[N-3].[Ru+4].[Ru+4].c1cccc1.c1cccc1 | MCU | transporter uptake, inhibitor |  | 10.5 nM |
| CC(C)C[C@H](NC(=O)[C@H](Cc1ccccc1)NC(=O)[C@H](Cc1ccc(O)cc1)NC(=O)CNC(=O)[C@H](CCCCN)NC(=O)[C@H](CO)NC(=O)[C@H](CCC(N)=O)NC(=O)CNC(=O)[C@@H](NC(=O)[C@H](CO)NC(=O)[C@@H]1CCCN1C(=O)[C@H](CO)NC(=O)[C@H](CCC(N)=O)NC(=O)[C@H](Cc1ccc(O)cc1)NC(=O)[C@H](CCC(=O)O)NC(=O)[C@H](C)NC(=O)[C@H](CCCCN)NC(=O)[C@@H](N)Cc1ccccc1)C(C)C)C(=O)N[C@@H](Cc1ccccc1)C(=O)N[C@@H](CCCNC(=N)N)C(=O)N1CCC[C@H]1C(=O)N[C@@H](CCCNC(=N)N)C(=O)N[C@@H](CC(N)=O)C(N)=O | Neuromedin-U receptor 2 (Mus musculus, UniProt Q8BZ39) | ligand displacement, radioligand |  | 0.0302 nM |
| COc1cc(OC)c2c(O)c3c(=O)cc(C)oc3cc2c1 | BACE1 | enzyme activity, inhibitor, FRET |  | > 100000 nM |
| COc1cc(Nc2ncc(F)c(Nc3ccc4c(n3)NC(=O)C(C)(C)O4)n2)cc(OC)c1OC | Adenosine receptor A3 (ADORA3, Homo sapiens, UniProt P0DMS8) | cell-free assay, inhibitor |  | 20 nM |
